In series [1] the test system is Chlamydia pecorum. Description: Antibacterial activity against Chlamydia pecorum G (MC/MarsBar;CpG) infected in McCoy B cells assessed as log reduction in infectivity unit at 25 uM measured after 44 hrs. Particulars: VR629 G (MC/MarsBar;CpG). Format: functional, organism-based. In outline:
(§1)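 C. trachomatis D was grown in HEp-2 cells and C. pecorum G in McCoy B cells, in high-glucose DMEM with 10% heat-inactivated FCS, 4 mM alanyl-glutamine, streptomycin and gentamicin. Cells were seeded at 20,000/well 24 h before infection, at MOI 12 (CtD) or MOI 4 (CpG). Infection was synchronised by centrifugation at 500×g, 28 °C, 30 min. Dose series added 16 h PI, with 1% DMSO and media controls. Read-out was IFU/mL; n=3.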

The test system of series [2] is HEp-2. Briefly: Cytotoxicity against human HEp-2 cells assessed as reduction in MTS absorbance at 100 uM by MTS assay. The series is classed as cell-based. Particulars: hep-2, 100 µM. Also noted: scale not given: the % may be the effect or the level left. A digest of the protocol:
(§2)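 HEp-2 cells were seeded at 5000/well and treated 24 h later with compound (two doses) alongside 1% DMSO and media controls, in triplicate. After 24 h treatment, medium was replaced with fresh supplemented DMEM. MTS/PMS was added for 4 h and absorbance read at 490 nm. Results are expressed as % MTS reduction relative to 1% DMSO-treated cells.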

Series [3] concerns Chlamydia trachomatis. Briefly: Antibacterial activity against Chlamydia trachomatis D (D/UW-3/Cx; CtD) infected in HEp-2 cells assessed as log reduction in infectivity unit at 25 uM measured after 44 hrs. The series is classed as functional. In outline: as §1
For series [4], the target named is T1, Probable periplasmic serine endoprotease DegP-like (Chlamydia trachomatis, UniProt P18584).
T1 sequence (P18584 whole entry): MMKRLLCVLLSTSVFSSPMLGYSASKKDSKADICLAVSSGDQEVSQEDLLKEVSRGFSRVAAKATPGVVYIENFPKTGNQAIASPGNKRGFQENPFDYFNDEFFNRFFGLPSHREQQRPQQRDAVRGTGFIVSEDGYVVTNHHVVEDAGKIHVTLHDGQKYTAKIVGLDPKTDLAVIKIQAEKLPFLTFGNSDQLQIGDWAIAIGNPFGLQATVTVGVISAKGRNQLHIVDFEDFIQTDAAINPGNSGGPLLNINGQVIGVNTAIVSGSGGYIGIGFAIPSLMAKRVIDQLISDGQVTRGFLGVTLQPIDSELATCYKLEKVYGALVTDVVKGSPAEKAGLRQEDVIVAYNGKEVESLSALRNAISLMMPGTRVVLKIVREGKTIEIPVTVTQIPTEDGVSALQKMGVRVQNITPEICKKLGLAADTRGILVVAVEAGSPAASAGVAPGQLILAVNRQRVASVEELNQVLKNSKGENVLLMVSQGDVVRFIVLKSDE
Briefly: Inhibition of recombinant ctHtrA serine protease using MeOCoum-ENLHLPLPI1F-D as substrate pretreated for 10 min followed by substrate addition and measured after 30 minutes. A digest of the protocol:
(§3)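 Recombinant CtHtrA was tested against a six-dose inhibitor series in 50 mM Tris, 20 mM MgCl₂, pH 7.0. Plates were shaken before each of multiple reads per well. Each dose was run in triplicate, with a JO146 dose series (n=3) and DMSO controls (n=6). Relative inhibition is IC50(JO146)/IC50(compound), because IC50 varied between batches.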

For series [5], the system named is HEp-2. Briefly: Cytotoxicity against human HEp-2 cells assessed as decrease in cell integrity at 100 uM by LDH assay. Particulars: hep-2, 100 µM. Also noted: scale not given: the % may be the effect or the level left. Format: cell-based. A digest of the protocol:
(§4)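 HEp-2 cells were seeded at 5000/well and treated 24 h later at two doses, with 1% DMSO and media-only controls, in triplicate, for 8 h. Maximum-release wells were lysed with 0.8% Triton X-100 45 min before supernatant collection. Supernatant was incubated with CytoTox reagent for 30 min, then stop solution, and read at A490. Extracellular LDH is given as % of maximum release.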

The target in series [6] is T2, Probable periplasmic serine endoprotease DegP-like (Chlamydia trachomatis) (UniProt P18584).
T2 sequence (whole entry): T1 sequence (P18584 whole entry)
Briefly: Ratio of JO146 IC50 to test compound IC50 for inhibition of recombinant ctHtrA serine protease using Me0Coum-ENLHLPLPI1F-D as substrate pretreated for 10 minutes followed by substrate addition and measured after 30 minutes. A digest of the protocol:
as §3

For the next series, the system named is Staphylococcus aureus. Description: Antibacterial activity against Staphylococcus aureus assessed as growth inhibition at 50 uM. Format: functional, organism-based. A digest of the protocol: (§5)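 Broth microdilution MIC in cation-adjusted Mueller Hinton broth. Compound was 2-fold serially diluted from 32 µg/mL (approx. 50 µM) to 0.015 µg/mL. The inoculum was about 5×10⁵ CFU/mL from overnight cultures. Plates were incubated at 37 °C with shaking for 24 h. MIC was the lowest concentration without growth; technical triplicate.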

For another series, the system named is Pseudomonas aeruginosa. Description: Antibacterial activity against Pseudomonas aeruginosa assessed as growth inhibition at 50 uM. The series is classed as functional, organism-based. A digest of the protocol: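 P. aeruginosa PAO1 was grown overnight in fluorescent broth (pH 7.0) at 37 °C with shaking, diluted 1/1000 with added MgSO₄, and given compound at 50 or 100 µM final. DMSO controls were 0.5% or 1%. OD600 and fluorescence (ex 405/em 460 nm) were read every 15 min for 24 or 48 h. Pyoverdine was quantified as area under the curve.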

The target in a further series is T3, Neutrophil elastase (Homo sapiens, UniProt P08246).
T3 sequence (P08246 whole entry): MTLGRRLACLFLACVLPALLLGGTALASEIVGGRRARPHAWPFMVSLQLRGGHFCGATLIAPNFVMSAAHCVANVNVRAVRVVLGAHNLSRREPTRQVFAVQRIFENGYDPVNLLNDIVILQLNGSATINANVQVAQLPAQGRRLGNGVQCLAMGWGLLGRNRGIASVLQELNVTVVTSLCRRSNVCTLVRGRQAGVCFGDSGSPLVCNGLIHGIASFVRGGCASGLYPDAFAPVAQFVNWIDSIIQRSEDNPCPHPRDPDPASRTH
Briefly: Inhibition of human neutrophil elastase using methoxysuccinyl-Ala-Ala-Pro-Val-pNA as substrate incubated for 15 min.

Series [7] deals with HEp-2. Briefly: Cytotoxicity against human HEp-2 cells assessed as decrease in cell integrity at 25 uM by LDH assay. Also noted: scale not given: the % may be the effect or the level left. The note with it: hep-2, 25 µM. Format: cell-based. A digest of the protocol: as §4
In another series the test system is Escherichia coli. Description: Antibacterial activity against Escherichia coli assessed as growth inhibition at 50 uM. The series is classed as functional, organism-based. In outline:
as §5

The test system of series [8] is Chlamydia pecorum. Description: Antibacterial activity against Chlamydia pecorum G (MC/MarsBar;CpG) infected in McCoy B cells assessed as reduction in bacterial titer at 50 to 100 uM measured after 44 hrs. The note with it: VR629 G (MC/MarsBar;CpG), dose 50-100 µM. Format: functional, organism-based. A digest of the protocol: as §1
For series [9], the system named is Chlamydia trachomatis. Description: Antibacterial activity against Chlamydia trachomatis D (D/UW-3/Cx; CtD) infected in HEp-2 cells assessed as reduction in bacterial titer at 50 to 100 uM measured after 44 hrs. The note with it: dose 50-100 µM. Format: functional, organism-based. A digest of the protocol:
as §1

Series [10] deals with HEp-2. Description: Cytotoxicity against human HEp-2 cells assessed as reduction in MTS absorbance at 25 uM by MTS assay. The note with it: hep-2, 25 µM. Format: cell-based. A digest of the protocol: as §2

The source made the active and inactive calls. The calls are words filed in the database; no cut-off is given here.

In the case of `CCC(C)C(NC(=O)C(C)n1cccc(NC(=O)OC(C)(C)C)c1=O)P(=O)(Oc1ccccc1)Oc1ccccc1` (configuration not stated), the outcome with Chlamydia pecorum [1] and in the series on Chlamydia trachomatis [3] was Active. The Activity result in the series on HEp-2 [2] is recorded as “<= 25%”; in the series on HEp-2 [5], < 10%. Also, the IC50 in [4] amounted to 128 µM.

For `CCC(C)C(NC(=O)Cn1cccc(NC(=O)Oc2ccccc2)c1=O)P(=O)(Oc1ccccc1)Oc1ccccc1` (configuration not stated), the result in the series on Chlamydia pecorum [1] and with Chlamydia trachomatis [3] was Active. In the series on HEp-2 [2], the Activity entry is “<= 25%”.

With `CC(C)C(NC(=O)[C@@H]1CCCN1C(=O)[C@@H](NC(=O)OC(C)(C)C)C(C)(C)C)P(=O)(Oc1ccccc1)Oc1ccccc1` (some centres not stated), in series [6], the Ratio IC50 stood at 1.34. In addition, the result in the series with Staphylococcus aureus, in the series with Pseudomonas aeruginosa and with Escherichia coli was inactive. Besides, the IC50 on Neutrophil elastase worked out at 3.02 µM; in [4] it was 9.3 µM. Besides, the Activity entry in the series on HEp-2 [7] was “<= 3.4%”.

As to `CC(C)C(NC(=O)Cn1cccc(NC(=O)Oc2ccccc2)c1=O)P(=O)(Oc1ccccc1)Oc1ccccc1` (configuration not stated), the outcome in the series with Chlamydia pecorum [1], in the series with Chlamydia pecorum [8], with Chlamydia trachomatis [9] and in the series on Chlamydia trachomatis [3] was Active. Moreover, the Activity entry in the series on HEp-2 [2] is “<= 25%”.

On to `CCC(C)C(NC(=O)[C@@H]1CCCN1C(=O)[C@@H](NC(=O)C(C)(C)C)C(C)(C)C)P(=O)(Oc1ccccc1)Oc1ccccc1` (some centres not stated), for which the outcome with Chlamydia pecorum [1] and with Chlamydia trachomatis [3] was Active. In addition, the Activity entry in the series on HEp-2 [10] was “Non-Toxic”; in the series on HEp-2 [2], “Toxic”; in the series with HEp-2 [7], “<= 3.4%”.

With `CCC(C)C(NC(=O)[C@@H]1CCCN1C(=O)[C@@H](NC(=O)NC(C)(C)C)C(C)(C)C)P(=O)(Oc1ccccc1)Oc1ccccc1` (some centres not stated), the Activity result in the series with HEp-2 [10] is listed as “Non-Toxic”; with HEp-2 [2], “Toxic”; in the series with HEp-2 [7], “<= 3.4%”.

Take `CCC(C)C(NC(=O)C(C)n1cccc(NC(=O)Oc2ccccc2)c1=O)P(=O)(Oc1ccccc1)Oc1ccccc1` (configuration not stated): the outcome in the series with Chlamydia pecorum [1] and in the series on Chlamydia trachomatis [3] was Active. For the same molecule, the Activity result in the series with HEp-2 [2] is listed as “<= 25%”. In addition, the 50% inhibitory concentration (IC50) in series [4] came out at 19.8 µM.

For the molecule `CC(C)C(NC(=O)[C@@H]1CCCN1C(=O)[C@@H](NC(=O)OC(C)(C)C)C(C)C)P(=O)(Oc1ccccc1)Oc1ccccc1` (some centres not stated), the Ratio IC50 in series [6] came out at 1. The outcome in the series on Staphylococcus aureus, in the series on Pseudomonas aeruginosa and in the series on Escherichia coli was inactive. For the same molecule, the result in the series with Chlamydia pecorum [1] and in the series on Chlamydia trachomatis [3] was Active. Moreover, the figures for the Activity result in the series with HEp-2 [2] and in the series with HEp-2 [7] were “<= 25%” and “<= 3.4%”, respectively. The half-inhibitory concentration (IC50) on Neutrophil elastase worked out at 1.15 µM; in series [4], 12.5 µM.

On to `CC(C)C(NC(=O)[C@@H]1CCCN1C(=O)[C@@H](NC(=O)OCc1ccccc1)C(C)(C)C)P(=O)(Oc1ccccc1)Oc1ccccc1` (some centres not stated), for which the Activity entry is listed as “Non-Toxic” in the series with HEp-2 [10], “Toxic” with HEp-2 [2] and “<= 3.4%” with HEp-2 [7].

As to `CC(C)C(NC(=O)C(C)n1cccc(NC(=O)OC(C)(C)C)c1=O)P(=O)(Oc1ccccc1)Oc1ccccc1` (configuration not stated), the outcome in the series on Chlamydia pecorum [1], in the series with Chlamydia pecorum [8], in the series on Chlamydia trachomatis [9] and in the series on Chlamydia trachomatis [3] was Active. Also, in the series with HEp-2 [2], the Activity result was “<= 25%”.

For `CC(C)C(NC(=O)C(C)n1cccc(NC(=O)Oc2ccccc2)c1=O)P(=O)(Oc1ccccc1)Oc1ccccc1` (configuration not stated), the result in the series with Chlamydia pecorum [1], in the series with Chlamydia pecorum [8], with Chlamydia trachomatis [9] and in the series with Chlamydia trachomatis [3] was Active. Further, the Activity result in the series with HEp-2 [2] was “<= 25%”. Besides, the half-inhibitory concentration (IC50) in [4] turned out to be 41.8 µM.

Consider `CCC(C)C(NC(=O)[C@@H]1CCCN1C(=O)[C@@H](NC(=O)OCc1ccccc1)C(C)(C)C)P(=O)(Oc1ccccc1)Oc1ccccc1` (some centres not stated), for which the Activity result with HEp-2 [10] is on record as “Non-Toxic”; with HEp-2 [2], “Toxic”; in the series on HEp-2 [7] it was “<= 3.4%”. The outcome in the series with Chlamydia pecorum [8] and in the series on Chlamydia trachomatis [9] was Active. In [4], the half-inhibitory concentration (IC50) was 24.9 µM.

In the case of `CCC(C)C(NC(=O)[C@@H]1CCCN1C(=O)[C@@H](NC(=O)OC(C)(C)C)C(C)(C)C)P(=O)(Oc1ccccc1)Oc1ccccc1` (some centres not stated), the Ratio IC50 in series [6] came out at 1.22. The outcome with Staphylococcus aureus, in the series on Pseudomonas aeruginosa and in the series with Escherichia coli was inactive. For the same molecule, the half-inhibitory concentration (IC50) on Neutrophil elastase was 13.5 µM; in [4], 10.3 µM. For the same molecule, the Activity result in the series with HEp-2 [7] is recorded as “<= 3.4%”.

Regarding `CC(C)C(NC(=O)[C@@H]1CCCN1C(=O)[C@@H](NC(=O)NC(C)(C)C)C(C)(C)C)P(=O)(Oc1ccccc1)Oc1ccccc1` (some centres not stated), the Activity entry is recorded as “Non-Toxic” in the series on HEp-2 [10], “Toxic” in the series with HEp-2 [2] and “<= 3.4%” in the series on HEp-2 [7].
